The text below walks through data of ChEMBL document CHEMBL2040711, “Synthesis, characterization and antimicrobial studies of some new quinoline incorporated benzimidazole derivatives” (2012).

Structures are written as SMILES.

What all share (format): functional
Holding throughout (conditions): read-out: DIZ

The test system of test [1] is Aspergillus terreus. As to the kind of experiment: Antifungal activity against Aspergillus terreus at 12.5 ug/ml after 72 hrs by well plate method. The essentials: (§1)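 Sabouraud agar: peptone 10 g, glucose 40 g, agar 20 g per litre water, pH 5.7. Spore suspension made from a loopful of fungus in 3 mL normal saline and lawned on 20 mL agar per dish. Excess decanted, plates dried 1 h at 37 °C. Wells punched and loaded with compound in DMSO (6.25 or 12.5 μg/mL). DMSO control. Triplicate plates held at 25 °C for 72 h. Inhibition zone diameter measured. A. terreus strain NCIM 1325.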

For test [2], the system named is Staphylococcus aureus. As to the kind of experiment: Antibacterial activity against Staphylococcus aureus at 6.25 ug/ml after 24 to 48 hrs by well plate diffusion method. In short, it runs like this: (§2)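 Agar well diffusion: 15-20 mL agar per dish, plates dried 1 h at 37 ± 2 °C in laminar flow, then seeded. Wells cut with an agar punch, each loaded with compound dissolved in DMSO (6.25 or 12.5 μg/mL). DMSO solvent control, ciprofloxacin standard. Plates in triplicate, incubated 37 ± 2 °C for 24–48 h. Inhibition zone diameter read in mm, with SD.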

The test system of test [3] is Staphylococcus aureus. As to the kind of experiment: Antibacterial activity against Staphylococcus aureus at 12.5 ug/ml after 24 to 48 hrs by well plate diffusion method. In short, it runs like this: as §2
Test [4] concerns Escherichia coli. As to the kind of experiment: Antibacterial activity against Escherichia coli at 6.25 ug/ml after 24 to 48 hrs by well plate diffusion method. The essentials:
as §2

In test [5] the test system is Escherichia coli. As to the kind of experiment: Antibacterial activity against Escherichia coli at 12.5 ug/ml after 24 to 48 hrs by well plate diffusion method. The essentials: as §2
Test [6] concerns Xanthomonas sp. As to the kind of experiment: Antibacterial activity against Xanthomonas sp. at 6.25 ug/ml after 24 to 48 hrs by well plate diffusion method. The essentials:
as §2

For test [7], the system named is Xanthomonas sp. As to the kind of experiment: Antibacterial activity against Xanthomonas sp. at 12.5 ug/ml after 24 to 48 hrs by well plate diffusion method. In short, it runs like this: as §2
The test system of test [8] is Salmonella sp. As to the kind of experiment: Antibacterial activity against Salmonella sp. at 6.25 ug/ml after 24 to 48 hrs by well plate diffusion method. In short, it runs like this: as §2
In test [9] the test system is Salmonella sp. As to the kind of experiment: Antibacterial activity against Salmonella sp. at 12.5 ug/ml after 24 to 48 hrs by well plate diffusion method. In short, it runs like this: as §2
The subject of test [10] is Aspergillus niger. As to the kind of experiment: Antifungal activity against Aspergillus niger at 6.25 ug/ml after 72 hrs by well plate method.
Test [11] has as its system Aspergillus niger. As to the kind of experiment: Antifungal activity against Aspergillus niger at 12.5 ug/ml after 72 hrs by well plate method.
The test system of the next test is Aspergillus flavus. As to the kind of experiment: Antifungal activity against Aspergillus flavus at 12.5 ug/ml after 72 hrs by well plate method.
Test [12] deals with Penicillium sp. As to the kind of experiment: Antifungal activity against Penicillium sp. at 6.25 ug/ml after 72 hrs by well plate method.
Test [13] deals with Penicillium sp. As to the kind of experiment: Antifungal activity against Penicillium sp. at 12.5 ug/ml after 72 hrs by well plate method.
For test [14], the system named is Aspergillus terreus. As to the kind of experiment: Antifungal activity against Aspergillus terreus at 6.25 ug/ml after 72 hrs by well plate method. The essentials:
as §1

Take `COc1ccc2nc(-c3cc(-c4ccc(F)cc4)nc4ccccc34)[nH]c2c1`: the zone of inhibition at 12.5 µg/mL with Aspergillus terreus [1] amounted to 13 mm; with Staphylococcus aureus [3], 12 mm; with Escherichia coli [5], 14 mm; in the test on Xanthomonas sp. [7], 14 mm; in the test with Salmonella sp. [9], 11 mm; in the test with Aspergillus niger [11] it was 12 mm. Also, the zone of inhibition at 12.5 µg/mL in the test on Aspergillus flavus came to 10 mm; with Penicillium sp. [13], 18 mm. Also, the zone of inhibition at 6.25 µg/mL in the test on Staphylococcus aureus [2] amounted to 12 mm; with Escherichia coli [4], 12 mm; in the test with Xanthomonas sp. [6], 12 mm; in the test on Salmonella sp. [8], 10 mm; in the test with Aspergillus niger [10], 10 mm; in the test on Penicillium sp. [12], 16 mm. In the test on Aspergillus terreus [14], the zone of inhibition at 6.25 µg/mL came out at 12 mm.

In the case of `Fc1ccc(-c2cc(-c3nc4ccc(Cl)cc4[nH]3)c3cc(F)ccc3n2)cc1`, the zone of inhibition at 12.5 µg/mL in the test on Aspergillus terreus [1] was determined as 14 mm; in the test with Staphylococcus aureus [3] it was 12 mm; in the test with Escherichia coli [5], 11 mm; in the test with Xanthomonas sp. [7], 12 mm; with Salmonella sp. [9], 11 mm; with Aspergillus niger [11], 10 mm. In addition, the zone of inhibition at 12.5 µg/mL was determined as 10 mm with Aspergillus flavus and 17 mm in the test on Penicillium sp. [13]. Also, the zone of inhibition at 6.25 µg/mL in the test on Staphylococcus aureus [2] worked out at 12 mm; with Escherichia coli [4], 10 mm; in the test on Xanthomonas sp. [6], 11 mm; in the test with Penicillium sp. [12], 15 mm; in the test on Aspergillus terreus [14], 10 mm.

For the compound `O=C(O)c1cn(C2CC2)c2cc(N3CCNCC3)c(F)cc2c1=O` [CIPROFLOXACIN], the values for the zone of inhibition at 6.25 µg/mL with Staphylococcus aureus [2], in the test on Xanthomonas sp. [6] and in the test on Salmonella sp. [8] were 18 mm, 18 mm and 19 mm, respectively. The zone of inhibition at 12.5 µg/mL with Staphylococcus aureus [3] stood at 20 mm; with Xanthomonas sp. [7] it was 22 mm; in the test with Salmonella sp. [9], 31 mm.

On to `Fc1ccc(-c2cc(-c3nc4ncccc4[nH]3)c3ccccc3n2)cc1`, for which the zone of inhibition at 12.5 µg/mL amounted to 10 mm with Aspergillus terreus [1]; 16 mm with Staphylococcus aureus [3]; 14 mm in the test with Escherichia coli [5]; 14 mm with Xanthomonas sp. [7]; 12 mm with Salmonella sp. [9]; 16 mm in the test on Aspergillus niger [11]. The zone of inhibition at 12.5 µg/mL amounted to 11 mm in the test with Aspergillus flavus and 17 mm in the test on Penicillium sp. [13]. In addition, the zone of inhibition at 6.25 µg/mL in the test on Staphylococcus aureus [2] is 16 mm; in the test on Escherichia coli [4], 14 mm; with Xanthomonas sp. [6] it was 10 mm; with Salmonella sp. [8], 9 mm; in the test on Aspergillus niger [10], 14 mm; in the test on Penicillium sp. [12], 16 mm. Besides, in the test on Aspergillus terreus [14], the zone of inhibition at 6.25 µg/mL is 9 mm.

For the compound `Fc1ccc(-c2cc(-c3nc4ccc(F)cc4[nH]3)c3cc(F)ccc3n2)cc1`, the zone of inhibition at 12.5 µg/mL was found to be 9 mm in the test with Aspergillus terreus [1]; 12 mm in the test with Staphylococcus aureus [3]; 16 mm in the test on Escherichia coli [5]; 14 mm in the test with Xanthomonas sp. [7]; 13 mm in the test on Salmonella sp. [9]; 17 mm in the test with Aspergillus niger [11]. Further, in the test on Penicillium sp. [13], the zone of inhibition at 12.5 µg/mL turned out to be 13 mm. Further, the zone of inhibition at 6.25 µg/mL in the test on Staphylococcus aureus [2] was found to be 12 mm; in the test on Escherichia coli [4], 16 mm; in the test with Salmonella sp. [8], 9 mm; in the test with Aspergillus niger [10] it was 10 mm; in the test with Penicillium sp. [12], 13 mm; in the test with Aspergillus terreus [14], 10 mm.

Turning to `Fc1ccc(-c2cc(-c3nc4ccc(F)cc4[nH]3)c3ccccc3n2)cc1`, the zone of inhibition at 12.5 µg/mL worked out at 12 mm with Aspergillus terreus [1]; 16 mm with Staphylococcus aureus [3]; 11 mm in the test on Escherichia coli [5]; 13 mm with Xanthomonas sp. [7]; 11 mm in the test on Salmonella sp. [9]; 14 mm in the test with Aspergillus niger [11]. In addition, the zone of inhibition at 12.5 µg/mL in the test with Aspergillus flavus worked out at 14 mm; with Penicillium sp. [13], 15 mm. The zone of inhibition at 6.25 µg/mL amounted to 10 mm in the test with Staphylococcus aureus [2]; 10 mm in the test on Escherichia coli [4]; 10 mm with Salmonella sp. [8]; 12 mm with Penicillium sp. [12]; 12 mm in the test with Aspergillus terreus [14].

As to `Fc1ccc(-c2cc(-c3nc4ccccc4[nH]3)c3cc(Cl)ccc3n2)cc1`, the zone of inhibition at 12.5 µg/mL in the test on Aspergillus terreus [1] was 14 mm; in the test on Staphylococcus aureus [3], 13 mm; with Escherichia coli [5], 13 mm; in the test with Xanthomonas sp. [7] it was 10 mm; in the test on Salmonella sp. [9] it was 9 mm; in the test with Aspergillus niger [11], 12 mm. Besides, the zone of inhibition at 12.5 µg/mL in the test on Penicillium sp. [13] was 18 mm. In addition, the zone of inhibition at 6.25 µg/mL turned out to be 12 mm in the test on Staphylococcus aureus [2], 10 mm in the test on Aspergillus niger [10], 16 mm in the test with Penicillium sp. [12] and 13 mm in the test with Aspergillus terreus [14].

On to `Fc1ccc(-c2cc(-c3nc4ncccc4[nH]3)c3cc(Cl)ccc3n2)cc1`, for which the zone of inhibition at 12.5 µg/mL is 15 mm with Aspergillus terreus [1]; 18 mm with Staphylococcus aureus [3]; 16 mm in the test on Escherichia coli [5]; 16 mm in the test with Xanthomonas sp. [7]; 20 mm with Salmonella sp. [9]; 14 mm in the test on Aspergillus niger [11]. The results for the zone of inhibition at 12.5 µg/mL with Aspergillus flavus and with Penicillium sp. [13] were 10 mm and 13 mm, respectively. Also, the zone of inhibition at 6.25 µg/mL with Staphylococcus aureus [2] turned out to be 14 mm; with Escherichia coli [4], 16 mm; in the test on Xanthomonas sp. [6], 15 mm; in the test with Salmonella sp. [8], 9 mm; in the test on Aspergillus niger [10], 12 mm; in the test with Aspergillus terreus [14], 9 mm.

For the compound `Fc1ccc(-c2cc(-c3nc4ccccc4[nH]3)c3cc(F)ccc3n2)cc1`, the zone of inhibition at 12.5 µg/mL in the test with Aspergillus terreus [1] stood at 9 mm; in the test with Staphylococcus aureus [3] it was 15 mm; in the test on Escherichia coli [5] it was 15 mm; in the test on Xanthomonas sp. [7], 14 mm; in the test on Salmonella sp. [9], 15 mm; in the test on Aspergillus niger [11], 12 mm. Further, the zone of inhibition at 12.5 µg/mL is 10 mm in the test on Aspergillus flavus and 12 mm in the test with Penicillium sp. [13]. The zone of inhibition at 6.25 µg/mL came out at 14 mm in the test with Staphylococcus aureus [2]; 10 mm with Escherichia coli [4]; 14 mm in the test with Xanthomonas sp. [6]; 15 mm in the test with Salmonella sp. [8]; 10 mm in the test with Aspergillus niger [10]; 12 mm in the test on Penicillium sp. [12]. Further, the zone of inhibition at 6.25 µg/mL in the test with Aspergillus terreus [14] was 9 mm.

Consider `Fc1ccc(-c2cc(-c3nc4ccc(Cl)cc4[nH]3)c3cc(Cl)ccc3n2)cc1`, for which the zone of inhibition at 12.5 µg/mL turned out to be 9 mm in the test with Aspergillus terreus [1]; 16 mm in the test on Staphylococcus aureus [3]; 12 mm with Escherichia coli [5]; 10 mm in the test on Xanthomonas sp. [7]; 13 mm in the test on Salmonella sp. [9]; 10 mm in the test on Aspergillus niger [11]. In addition, the zone of inhibition at 12.5 µg/mL in the test on Aspergillus flavus and in the test on Penicillium sp. [13] was 17 mm throughout. Besides, the zone of inhibition at 6.25 µg/mL came to 16 mm with Staphylococcus aureus [2]; 12 mm with Escherichia coli [4]; 10 mm with Salmonella sp. [8]; 12 mm in the test with Penicillium sp. [12]; 9 mm with Aspergillus terreus [14].
